Results taken from article PMC7439261 (ACS Omega, 2020).
Converted amounts (≈) assume the structure as drawn.

Experiments:
H. pylori ATCC 43504 [1] = experiment: Time-killing assay; assay type: cell-based, Helicobacter pylori
Procedure, shortened: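 H. pylori ATCC 43504 in 10% NBS-supplemented Brucella broth in 96-well plates, by broth microdilution. Inoculum suspension 5×10^6 CFU/mL; DMSO final ≤2.5%. Test compound was used at concentrations from MIC to MBC, alongside an untreated control. Viability was counted by plate colony count at 0, 6, 12, 18, 24, 36 and 48 h.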

H. pylori ATCC 43504 [2] = experiment: Broth dilution bioassay MIC/MBC, ATCC 43504; assay type: cell-based; conditions: Helicobacter pylori; for MIC: ATCC43504, 48 h; for MBC: ATCC43504, 72 h
[3] = Sulforhodamine cytotoxicity assay, HeLa; assay type: cell-based; conditions: human, HeLa cells
Procedure, shortened: (§1)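 Cells were grown in EMEM with 10% FBS, 2 mM L-glutamine, 20 mM HEPES and antibiotics at 37 °C, 5% CO2. Passages were 4–20 for HeLa, MCF7 and Jurkat, and 2–5 for fibroblasts. Seeding per well for 24 h: HeLa 5×10^3, MCF7 and fibroblast 10^4, Jurkat 5×10^4. Test compound (0–200 mg/L, in DMSO) was added for 48 h. Cells were fixed with cold TCA, stained with 0.2% SRB, solubilised in 10 mM Tris and read at 492 nm. Camptothecin was the positive control. Triplicates, three independent experiments.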

H. pylori OX.67 = experiment: Broth dilution bioassay MIC/MBC, OX.67; assay type: cell-based, Helicobacter pylori; conditions: Helicobacter pylori; for MIC: OX.67, 48 h, H. pylori OX.67, broth dilution, 48 h; for MBC: OX.67, 72 h
[4] = Sulforhodamine cytotoxicity assay, fibroblast; assay type: cell-based; conditions: human, fibroblast cells derived from human foreskins
Procedure, shortened: as §1

[5] = Sulforhodamine cytotoxicity assay, MCF7; assay type: cell-based; conditions: human, MCF7 cells
Procedure, shortened: as §1

H. pylori OX.83 = experiment: Broth dilution bioassay MIC/MBC, OX.83; assay type: cell-based, Helicobacter pylori; conditions: Helicobacter pylori; for MIC: OX.83, 48 h, H. pylori OX.83, broth dilution, 48 h; for MBC: OX.83, 72 h
[6] = Sulforhodamine cytotoxicity assay, Jurkat; assay type: cell-based; conditions: human, Jurkat cells
Procedure, shortened: as §1

[7] = target: H. pylori ATCC 43504 urease (Helicobacter pylori, UniProt P69996); experiment: Urease inhibition, salicylate-hypochlorite method; assay type: biochemical; conditions: for slope ± SE: slope of dose-response curve of percentage of urease inhibition
Procedure, shortened: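 Crude H. pylori ATCC 43504 urease, 0.25 μg (0.04 U), in EDTA–sodium phosphate buffer pH 7.3, was preincubated with test compound at 37 °C for 90 min at 50 rpm. Urea solution (10 mM, as added) was then incubated for 30 min. Ammonia was measured by the salicylate–nitroprusside/alkaline hypochlorite method at 625 nm. Thiourea was the reference inhibitor. IC50 is molar. Triplicates, three independent experiments.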

[8] = test system: test strains of H. pylori; experiment: Broth dilution bioassay MIC/MBC, text summary over test strains; assay type: cell-based; conditions: Helicobacter pylori, ATCC51932
H. pylori OX.64 = experiment: Broth dilution bioassay MIC/MBC, OX.64; assay type: cell-based, Helicobacter pylori; conditions: Helicobacter pylori; for MIC: OX.64, 48 h, H. pylori OX.64, broth dilution, 48 h; for MBC: OX.64, 72 h
H. pylori ATCC 51932 = experiment: Broth dilution bioassay MIC/MBC, ATCC 51932; assay type: cell-based; conditions: Helicobacter pylori; for MIC: ATCC51932, 48 h; for MBC: ATCC51932, 72 h
[9] = test system: H. pylori ATCC 43504 biofilm formation; experiment: Biofilm formation inhibitory assay; assay type: cell-based, Helicobacter pylori; conditions: 48 h
H. pylori OX.22 = experiment: Broth dilution bioassay MIC/MBC, OX.22; assay type: cell-based; conditions: Helicobacter pylori; for MIC: OX.22, 48 h; for MBC: OX.22, 72 h
[10] = Sulforhodamine cytotoxicity assay, text summary over four cell lines; assay type: cell-based; conditions: human
Procedure, shortened: as §1

H. pylori ATCC 43504 [11] = experiment: Effect on morphology; assay type: cell-based, Helicobacter pylori
H. pylori OX.63 = experiment: Broth dilution bioassay MIC/MBC, OX.63; assay type: cell-based, Helicobacter pylori; conditions: Helicobacter pylori; for MIC: OX.63, 48 h, H. pylori OX.63, broth dilution, 48 h; for MBC: OX.63, 72 h

Chain of H. pylori ATCC 43504 urease (P69996 whole entry): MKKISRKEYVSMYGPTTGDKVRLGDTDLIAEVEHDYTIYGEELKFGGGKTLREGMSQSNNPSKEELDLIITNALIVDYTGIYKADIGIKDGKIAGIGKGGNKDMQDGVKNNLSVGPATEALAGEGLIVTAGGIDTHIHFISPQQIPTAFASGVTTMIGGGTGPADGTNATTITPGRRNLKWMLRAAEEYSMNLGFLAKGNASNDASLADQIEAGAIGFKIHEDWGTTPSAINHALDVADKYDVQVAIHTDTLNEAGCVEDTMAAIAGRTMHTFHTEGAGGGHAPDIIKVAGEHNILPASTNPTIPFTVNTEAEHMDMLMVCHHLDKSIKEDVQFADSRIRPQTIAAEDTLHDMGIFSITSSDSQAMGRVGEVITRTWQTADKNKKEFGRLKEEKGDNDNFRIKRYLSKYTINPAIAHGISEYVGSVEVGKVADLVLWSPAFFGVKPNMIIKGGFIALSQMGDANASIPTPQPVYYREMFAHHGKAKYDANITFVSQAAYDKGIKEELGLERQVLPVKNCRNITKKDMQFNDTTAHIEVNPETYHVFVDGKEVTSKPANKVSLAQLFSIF
Chain of H. pylori ATCC 43504 urease (P14916 whole entry partner): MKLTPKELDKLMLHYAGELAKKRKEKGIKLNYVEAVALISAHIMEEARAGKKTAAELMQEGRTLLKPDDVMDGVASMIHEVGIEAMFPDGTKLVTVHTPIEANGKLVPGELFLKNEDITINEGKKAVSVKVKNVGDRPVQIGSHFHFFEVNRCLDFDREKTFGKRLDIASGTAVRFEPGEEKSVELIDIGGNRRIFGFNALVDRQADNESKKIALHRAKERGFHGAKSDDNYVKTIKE

For `O=C1C[C@@H](c2ccc(O)cc2)Oc2cc(O)cc(O)c21` [NRG, naringenin], which reduction of viability (H. pylori ATCC 43504 [1]; at the MIC, 48 h) is on record?
Its reduction of viability is about 1 log10.

And the reduction of viability (H. pylori ATCC 43504 [1]; five times the MIC, 24 h)?
Its reduction of viability is about 2.5 log10.

And the reduction of viability (H. pylori ATCC 43504 [1]; five times the MIC, 36 h)?
The reduction of viability was about 4 log10.

What about the MIC (H. pylori ATCC 43504 [2]) of the same molecule?
Its MIC is 100 µg/mL (≈ 367 µM).

What about the MBC (H. pylori ATCC 43504 [2]) of the same molecule?
The MBC was 1000 µg/mL (≈ 3670 µM).

And the CC50 at 48 h [3]?
Its CC50 at 48 h is 65.2 µg/mL (≈ 239 µM).

What about the MIC (H. pylori OX.67) of the same molecule?
Its MIC is 100 µg/mL (≈ 367 µM).

What about the MBC (H. pylori OX.67) of the same molecule?
The MBC was 1000 µg/mL (≈ 3670 µM).

And the CC50 at 48 h [4]?
Its CC50 at 48 h is 133 µg/mL (≈ 490 µM).

What about the CC50 at 48 h [5] of the same molecule?
Its CC50 at 48 h is 93.7 µg/mL (≈ 344 µM).

And the MIC (H. pylori OX.83)?
Its MIC is 100 µg/mL (≈ 367 µM).

And the MBC (H. pylori OX.83)?
The MBC was 1000 µg/mL (≈ 3670 µM).

And the CC50 at 48 h [6]?
Its CC50 at 48 h is 46.6 µg/mL (≈ 171 µM).

What about the IC50 [7] of the same molecule?
The IC50 was 575 µM.

And the “slope ± SE” value [7]?
Its value is 1.38 ± 0.045.

And the MIC [8]?
Its MIC is 100 µg/mL (≈ 367 µM).

And the MIC (H. pylori OX.64)?
The MIC was 100 µg/mL (≈ 367 µM).

What about the MBC (H. pylori OX.64) of the same molecule?
Its MBC is 1000 µg/mL (≈ 3670 µM).

What about the MIC (H. pylori ATCC 51932) of the same molecule?
Its MIC is 100 µg/mL (≈ 367 µM).

What about the MBC (H. pylori ATCC 51932) of the same molecule?
The MBC was 1000 µg/mL (≈ 3670 µM).

What about the “reduction of biofilm formation” value ([9]; 1/2 × MIC (NRG 50 mg/L, MCT 75 mg/L)) of the same molecule?
The value was 85.9%.

What about the “reduction of biofilm formation” value ([9]; 1/4 × MIC (NRG 25 mg/L)) of the same molecule?
Its value is 52.7%.

What about the MIC (H. pylori OX.22) of the same molecule?
The MIC was 100 µg/mL (≈ 367 µM).

What about the MBC (H. pylori OX.22) of the same molecule?
Its MBC is 1000 µg/mL (≈ 3670 µM).

And the CC50 at 48 h [10]?
Its CC50 at 48 h is 46.6 to 133 µg/mL (≈ 171 to 490 µM).

What about the “conversion to the coccoid form” value (H. pylori ATCC 43504 [11]; 500 mg/L) of the same molecule?
The value was 16.5%.

What about the “conversion to the coccoid form” value (H. pylori ATCC 43504 [11]; 1000 mg/L) of the same molecule?
The value was 95%.

What about the MIC (H. pylori OX.63) of the same molecule?
The MIC was 100 µg/mL (≈ 367 µM).

What about the MBC (H. pylori OX.63) of the same molecule?
Its MBC is 1000 µg/mL (≈ 3670 µM).

Which reduction of viability (H. pylori ATCC 43504 [1]; at the MIC, 36 h) does the source give for `O=C(O)c1ccc(O)c(O)c1` [PCA, protocatechuic acid] here?
Its reduction of viability is about 2 log10.

What about the reduction of viability (H. pylori ATCC 43504 [1]; four times the MIC, 48 h) of the same molecule?
The reduction of viability was about 6 log10.

And the MIC (H. pylori ATCC 43504 [2])?
The MIC was 250 µg/mL (≈ 1620 µM).

And the MBC (H. pylori ATCC 43504 [2])?
Its MBC is 1500 µg/mL (≈ 9730 µM).

And the CC50 at 48 h [3]?
Its CC50 at 48 h is over 200 µg/mL.

What about the MIC (H. pylori OX.67) of the same molecule?
The MIC was 250 µg/mL (≈ 1620 µM).

What about the MBC (H. pylori OX.67) of the same molecule?
The MBC was 1500 µg/mL (≈ 9730 µM).

What about the CC50 at 48 h [4] of the same molecule?
Its CC50 at 48 h is over 200 µg/mL.

What about the CC50 at 48 h [5] of the same molecule?
Its CC50 at 48 h is over 200 µg/mL.

What about the MIC (H. pylori OX.83) of the same molecule?
Its MIC is 250 µg/mL (≈ 1620 µM).

And the MBC (H. pylori OX.83)?
The MBC was 1500 µg/mL (≈ 9730 µM).

What about the CC50 at 48 h [6] of the same molecule?
Its CC50 at 48 h is over 200 µg/mL.

And the IC50 [7]?
The IC50 was 486 µM.

And the “slope ± SE” value [7]?
The value was 2.00 ± 0.075.

And the MIC [8]?
Its MIC is 250 µg/mL (≈ 1620 µM).

And the MIC (H. pylori OX.64)?
The MIC was 250 µg/mL (≈ 1620 µM).

And the MBC (H. pylori OX.64)?
Its MBC is 1500 µg/mL (≈ 9730 µM).

And the MIC (H. pylori ATCC 51932)?
Its MIC is 250 µg/mL (≈ 1620 µM).

And the MBC (H. pylori ATCC 51932)?
Its MBC is 1500 µg/mL (≈ 9730 µM).

What about the antibiofilm activity ([9]; at test concentrations (sub-MICs)) of the same molecule?
The antibiofilm activity was “did not show antibiofilm activity”.

And the MIC (H. pylori OX.22)?
The MIC was 250 µg/mL (≈ 1620 µM).

What about the MBC (H. pylori OX.22) of the same molecule?
The MBC was 1500 µg/mL (≈ 9730 µM).

And the CC50 at 48 h [10]?
The CC50 at 48 h was over 200 µg/mL.

What about the “conversion to the coccoid form” value (H. pylori ATCC 43504 [11]; 500 mg/L) of the same molecule?
Its value is “not significantly different from that in the control group”.

What about the “conversion to the coccoid form” value (H. pylori ATCC 43504 [11]; 1000 mg/L) of the same molecule?
Its value is 12%.

What about the MIC (H. pylori OX.63) of the same molecule?
Its MIC is 250 µg/mL (≈ 1620 µM).

What about the MBC (H. pylori OX.63) of the same molecule?
Its MBC is 1500 µg/mL (≈ 9730 µM).
